# Calls of active or inactive are those of the source. The rule behind the calls is not given here.
# Tests used:
# [1] = system: KB 3-1; test: Antiproliferative activity against human KB-3-1 cells after 48 hrs by MTT assay; assay type: functional, cell-based
# [2] = system: MCF7; test: Induction of apoptosis in human MCF7 cells assessed as early apoptotic cells at 2 uM after 24 hrs by Annexin-V FITC/propidium iodide staining based flow cytometry (reference value: 1.60%); assay type: functional
# [3] = system: MCF7; test: Cell cycle arrest in human MCF7 cells assessed as accumulation at S phase at 0.25 uM after 48 hrs by propidium iodide staining based flow cytometry (reference value: 17.01%); assay type: functional
# [4] = system: MCF7; test: Induction of apoptosis in human MCF7 cells assessed as increase in Bax expression level after 48 hrs by Western blot analysis; assay type: functional, cell-based
# [5] = system: MCF7; test: Induction of apoptosis in human MCF7 cells assessed as viable cells at 2 uM after 24 hrs by Annexin-V FITC/propidium iodide staining based flow cytometry (reference value: 97.5%); assay type: functional; conditions: MCF7, 24 h, read-out: Activity
# [6] = system: Bel-7402; test: Antiproliferative activity against human Bel7402 cells after 72 hrs by MTT assay; assay type: functional, cell-based; conditions: Bel-7402, 72 h
# Outline: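 Cells pre-incubated 24 h at 37 °C, 5% CO2 in 96-well plates, then exposed to a range of compound concentrations (DMSO ≤0.25%) for 72 h. Viable cells read by MTT colour at 570 nm. Performed in quadruplicate, repeated three times. IC50 reported as means ± SD, n = 3.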
# [7] = system: MCF7; test: Cell cycle arrest in human MCF7 cells assessed as accumulation at G1 phase at 1 uM after 48 hrs by propidium iodide staining based flow cytometry (reference value: 70.27%); assay type: functional
# [8] = system: MCF7; test: Cell cycle arrest in human MCF7 cells assessed as accumulation at G2/M phase at 1 uM after 48 hrs by propidium iodide staining based flow cytometry (reference value: 12.72%); assay type: functional
# [9] = system: MCF7; test: Cell cycle arrest in human MCF7 cells assessed as accumulation at G2/M phase at 0.50 uM after 48 hrs by propidium iodide staining based flow cytometry (reference value: 12.72%); assay type: functional
# [10] = system: MCF7; test: Induction of apoptosis in human MCF7 cells assessed as early apoptotic cells at 1 uM after 24 hrs by Annexin-V FITC/propidium iodide staining based flow cytometry (reference value: 1.60%); assay type: functional
# [11] = system: MCF7; test: Cell cycle arrest in human MCF7 cells assessed as accumulation at S phase at 0.50 uM after 48 hrs by propidium iodide staining based flow cytometry (reference value: 17.01%); assay type: functional
# [12] = system: MCF7; test: Induction of apoptosis in human MCF7 cells assessed as necrotic cells at 1 uM after 24 hrs by Annexin-V FITC/propidium iodide staining based flow cytometry (reference value: 0.610%); assay type: functional
# [13] = system: MCF7; test: Induction of apoptosis in human MCF7 cells assessed as decrease in p53 expression level after 48 hrs by Western blot analysis; assay type: functional, cell-based
# Outline: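 MCF-7 cells treated 48 h with 0, 0.5, 1.0, 2.0 or 4.0 μM, then lysed on ice. 20 μg protein per lane run on 8–12% SDS-PAGE and transferred to PVDF. Probed overnight at 4 °C for caspase-3, pro-caspase-3, Bax, Bcl-2, p-ERK and p53, with fluorescent secondary antibodies. Densities normalised to β-actin; three independent experiments.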
# [14] = system: MCF7; test: Induction of apoptosis in human MCF7 cells assessed as necrotic cells at 0.25 uM after 24 hrs by Annexin-V FITC/propidium iodide staining based flow cytometry (reference value: 0.610%); assay type: functional
# [15] = system: MCF7; test: Induction of apoptosis in human MCF7 cells after 24 hrs by Annexin-V FITC/propidium iodide staining based flow cytometry; assay type: functional, cell-based
# [16] = system: MCF7; test: Induction of apoptosis in human MCF7 cells assessed as decrease in mitochondrial membrane potential measured after 36 hrs by JC-1 staining based fluorescence microscopy; assay type: functional, cell-based
# Outline: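 MCF-7 cells treated 36 h across a range of concentrations, then loaded with 10 μg/mL JC-1 for 30 min at 37 °C and washed in PBS. Monomer fluorescence read at ex 490/em 535 nm and aggregate fluorescence at ex 525/em 600 nm, by plate reader or fluorescence microscopy. Run in triplicate.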
# [17] = system: MCF7; test: Cell cycle arrest in human MCF7 cells assessed as accumulation at G2/M phase at 2 uM after 48 hrs by propidium iodide staining based flow cytometry (reference value: 12.72%); assay type: functional
# [18] = system: MCF7; test: Induction of apoptosis in human MCF7 cells assessed as early apoptotic cells at 0.50 uM after 24 hrs by Annexin-V FITC/propidium iodide staining based flow cytometry (reference value: 1.60%); assay type: functional
# [19] = system: MCF7; test: Cell cycle arrest in human MCF7 cells assessed as accumulation at G1 phase at 2 uM after 48 hrs by propidium iodide staining based flow cytometry (reference value: 70.27%); assay type: functional
# [20] = system: H22; test: Antitumor activity against […] cells xenografted in ICR mouse assessed as decrease in tumor weight at 10 to 20 mg/kg, iv qd administered for 14 consecutive days measured every 2 days; assay type: functional, organism-based
# Outline: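 Male ICR mice, five weeks old, implanted s.c. in the right flank with 1 × 10^6 H22 cells. After 7 days, randomised into groups of eight. Given i.v. once daily for 14 days, 10 or 20 mg/kg in 10% DMF/2% poloxamer/88% saline; negative controls received 0.9% saline i.v., positive control 20 mg/kg oridonin. Body weight and tumour volume (L × W²/2) recorded every 2 days. Tumours excised and weighed at sacrifice; inhibition (%) = (1 − treated/control mean tumour weight) × 100.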
# [21] = system: Bel-7402; test: Cytotoxicity against human Bel7402 cells assessed as decrease in cell viability after 24 hrs by LDH release assay; assay type: functional, cell-based
# Outline: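 MCF-7 and Bel-7402 cells seeded at ~5 × 10^3 per well for 24 h, then exposed to compounds. LDH released into the medium measured with CytoTox-ONE reagent (10 min, ambient temperature) followed by stop solution. Fluorescence read at ex 560/em 590 nm.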
smiles,measurement,setting,value
C=C1C(=O)[C@@]23C(=O)OC[C@]4(C=CCC(C)(C)[C@H]4C=O)[C@@H]2CC[C@@H]1[C@H]3OC(=O)c1ccc(F)cc1,Activity,[1],Active
same,Activity,[2],14%
same,Activity,[3],18.3%
same,Activity,[4],Dose-dependent effect
same,viability at 2 µM,[5],58.6%
same,IC50,[6],1800 nM
same,Activity,[7],63.35%
same,Activity,[8],21.23%
same,Activity,[9],19.47%
same,Activity,[10],10.2%
same,Activity,[11],15.71%
same,Activity,[12],1.93%
same,Activity,[13],Dose-dependent effect
same,Activity,[14],0.649%
same,Activity,[15],Dose-dependent effect
same,Activity,[16],Dose-dependent effect
same,Activity,[17],24.8%
same,Activity,[18],9.75%
same,Activity,[19],57.49%
same,Activity,[20],Active
same,Activity,[21],inactive
